Measured values collected from several papers.
Compare with care: the assays were run in different laboratories.
Nectin-4: Nectin-4 (Homo sapiens, UniProt Q96NY8)
PFF0160c: Dihydroorotate dehydrogenase (quinone), mitochondrial (PFF0160c, Plasmodium falciparum, UniProt Q08210)
SIGMAR1: Sigma non-opioid intracellular receptor 1 (SIGMAR1, Homo sapiens, UniProt Q99720)

The Kd of `CCCC[C@@H]1NC(=O)[C@H](Cc2ccc(O)cc2)NC(=O)[C@@H]2CCCN2C(=O)[C@H](CC(=O)O)NC(=O)[C@H](C)NC(=O)[C@H](Cc2ccccc2)NC(=O)[C@@H]2CSCCC(=O)N3CN(CN(C3)C(=O)CCSC[C@@H](C(=O)N[C@@H](CNC(=O)CCc3cn(CCOCCOCCOCCN(CCOCCOCCOCCC(=O)N[C@H]4CSCCC(=O)N5CN6CN(C5)C(=O)CCSC[C@H](NC(=O)[C@@H](CC(=O)O)NC(=O)[C@H](Cc5cccc7ccccc57)NC(=O)[C@@H]5CCCN5C4=O)C(=O)N[C@@H](CCSC)C(=O)N[C@@H](CCCCNC(=N)N)C(=O)N[C@@H](CC(=O)O)C(=O)N[C@@H](Cc4c[nH]c5ccccc45)C(=O)N[C@@H](CO)C(=O)N[C@@H]([C@@H](C)O)C(=O)N4CCC[C@H]4C(=O)N4C[C@H](O)C[C@H]4C(=O)N[C@@H](Cc4c[nH]c5ccccc45)C(=O)N[C@H](C(N)=O)CSCCC6=O)CCOCCOCCOCCn4cc(CCC(=O)NC[C@H](NC(=O)[C@@H]5CSCCC(=O)N6CN7CN(C6)C(=O)CCSC[C@H](NC(=O)[C@H](Cc6ccc(O)cc6)NC(=O)[C@@H]6CCCN6C(=O)[C@@H](C)NC(=O)[C@H](CCC(=O)O)NC(=O)[C@@H]6CCCN6C(=O)[C@H](CC(C)(C)C)NC(=O)[C@@H](NC(C)=O)CSCCC7=O)C(=O)N[C@@H](Cc6ccccc6)C(=O)N[C@@H](C)C(=O)N[C@@H](CC(=O)O)C(=O)N6CCC[C@H]6C(=O)N[C@@H](Cc6ccc(O)cc6)C(=O)N[C@@H](CCCC)C(=O)N5)C(N)=O)nn4)nn3)C(N)=O)NC1=O)C(=O)CCSC[C@H](NC(C)=O)C(=O)N[C@@H](CC(C)(C)C)C(=O)N1CCC[C@H]1C(=O)N[C@@H](CCC(=O)O)C(=O)N[C@H](C)C(=O)N1CCC[C@H]1C(=O)N[C@@H](Cc1ccc(O)cc1)C(=O)N2` is reported as 3.7 nM (Nectin-4; binding; SPR).
`N[C@@H](C[C@]1(C(=O)O)C[C@H]2OC[C@@H](O)[C@@H](O)[C@H]2O1)C(=O)O` has a Ki of 972 nM (Glutamate receptor ionotropic, kainate 2 (Grik2, Rattus norvegicus, UniProt P42260, A518T/Y443F); ligand displacement; radioligand).
With `CCCCN(C)CC#Cc1ccc2[nH]c(C)c(Cl)c(=O)c2c1` the IC50 was 4550 nM (PFF0160c; enzyme activity; inhibitor; absorbance).
With `CCCC[C@@H]1NC(=O)[C@H](Cc2ccc(O)cc2)NC(=O)[C@@H]2CCCN2C(=O)[C@H](CC(=O)O)NC(=O)[C@H](C)NC(=O)[C@H](Cc2ccccc2)NC(=O)[C@@H]2CSCCC(=O)N3CN(CN(C3)C(=O)CCSC[C@H](NC(C)=O)C(=O)N[C@@H](CC(C)(C)C)C(=O)N[C@@H](CCC(=O)O)C(=O)N[C@@H](CCC(=O)O)C(=O)N[C@H](CCCCNC(=O)CCc3cn(CCOCCOCCOCCN(CCOCCOCCOCCC(=O)N[C@H]4CSCCC(=O)N5CN6CN(C5)C(=O)CCSC[C@H](NC(=O)[C@@H](CC(=O)O)NC(=O)[C@H](Cc5cccc7ccccc57)NC(=O)[C@@H]5CCCN5C4=O)C(=O)N[C@@H](CCSC)C(=O)N[C@@H](CCCCNC(=N)N)C(=O)N[C@@H](CC(=O)O)C(=O)N[C@@H](Cc4c[nH]c5ccccc45)C(=O)N[C@@H](CO)C(=O)N[C@@H]([C@@H](C)O)C(=O)N4CCC[C@H]4C(=O)N4C[C@H](O)C[C@H]4C(=O)N[C@@H](Cc4c[nH]c5ccccc45)C(=O)N[C@H](C(N)=O)CSCCC6=O)CCOCCOCCOCCn4cc(CCC(=O)NCCCC[C@H]5NC(=O)[C@H](CCC(=O)O)NC(=O)[C@H](CCC(=O)O)NC(=O)[C@H](CC(C)(C)C)NC(=O)[C@@H](NC(C)=O)CSCCC(=O)N6CN7CN(C6)C(=O)CCSC[C@H](NC(=O)[C@H](Cc6ccc(O)cc6)NC(=O)[C@@H]6CCCN6C5=O)C(=O)N[C@@H](Cc5ccccc5)C(=O)N[C@@H](C)C(=O)N[C@@H](CC(=O)O)C(=O)N5CCC[C@H]5C(=O)N[C@@H](Cc5ccc(O)cc5)C(=O)N[C@@H](CCCC)C(=O)N[C@H](C(N)=O)CSCCC7=O)nn4)nn3)C(=O)N3CCC[C@H]3C(=O)N[C@@H](Cc3ccc(O)cc3)C(=O)N2)C(=O)CCSC[C@@H](C(N)=O)NC1=O` the Kd was 5 nM (Nectin-4; binding; SPR).
For `CN(C)CC[C@@H](c1ccc(Cl)cc1)c1ccccn1`, the Ki was 1990 nM (SIGMAR1; ligand displacement; radioligand).
`CCC(c1ccccc1)c1nn2c(-c3cccs3)nnc2s1` (stereo not drawn) gave an IC50 of 158 nM (PFF0160c; enzyme activity; inhibitor; absorbance).
The Ki of `CN1CCN(C2=Nc3ccccc3Oc3ccc(Cl)cc32)CC1` is reported as over 10000 nM (SIGMAR1; ligand displacement; radioligand).
`CCCC[C@@H]1NC(=O)[C@H](Cc2ccc(O)cc2)NC(=O)[C@@H]2CCCN2C(=O)[C@H](CCC(=O)O)NC(=O)[C@H](C)NC(=O)[C@H](Cc2ccccc2)NC(=O)[C@@H]2CSCCC(=O)N3CN(CN(C3)C(=O)CCSC[C@H](NC(C)=O)C(=O)N[C@@H](CC(C)(C)C)C(=O)N3CCC[C@H]3C(=O)N[C@@H](CCC(=O)O)C(=O)N[C@H](CCCCNC(=O)CCc3cn(CCOCCOCCOCCOCCOCCC(=O)N[C@H]4CSCCC(=O)N5CN6CN(C5)C(=O)CCSC[C@H](NC(=O)[C@@H](CC(=O)O)NC(=O)[C@H](Cc5cccc7ccccc57)NC(=O)[C@@H]5CCCN5C4=O)C(=O)N[C@@H](CCSC)C(=O)N[C@@H](CCCCNC(=N)N)C(=O)N[C@@H](CC(=O)O)C(=O)N[C@@H](Cc4c[nH]c5ccccc45)C(=O)N[C@@H](CO)C(=O)N[C@@H]([C@@H](C)O)C(=O)N4CCC[C@H]4C(=O)N4C[C@H](O)C[C@H]4C(=O)N[C@@H](Cc4c[nH]c5ccccc45)C(=O)N[C@H](C(N)=O)CSCCC6=O)nn3)C(=O)N3CCC[C@H]3C(=O)N[C@@H](Cc3ccc(O)cc3)C(=O)N2)C(=O)CCSC[C@@H](C(N)=O)NC1=O` has a Kd of 2.5 nM (Nectin-4; binding; SPR).
With `O=C1C(c2ccccc2)=C(Nc2ccc([N+](=O)[O-])cc2)c2ccccc21` the IC50 was 2150 nM (PFF0160c; enzyme activity; inhibitor; absorbance).
`Cc1c(-c2ccccc2)oc2c(C(=O)OCCN3CCCCC3)cccc2c1=O` has a Ki of over 10000 nM (SIGMAR1; ligand displacement; radioligand).
The IC50 of `O=C(CNCC1CCCCC1)Nc1cc(C(F)(F)F)ccc1Cl` is reported as 8390 nM (Dihydroorotate dehydrogenase (quinone), mitochondrial (PFF0160c, Plasmodium falciparum, UniProt Q08210, E182D); enzyme activity; inhibitor; absorbance).
`Cc1nccn1CC1CCc2c(c3ccccc3n2C)C1=O` (stereo not drawn) gave a Ki of 6510 nM (SIGMAR1; ligand displacement; radioligand).
